Source: ChEMBL document CHEMBL3856229, “Hybrid Antibiotic Overcomes Resistance in P. aeruginosa by Enhancing Outer Membrane Penetration and Reducing Efflux” (J Med Chem, 2016)
Activity calls are given as the source filed them. The calls are words filed in the database; no cut-off is given here.

Columns and labels:
Escherichia coli [1] = test: Antibacterial activity against amikacin-resistant Escherichia coli isolate CAN-ICU 63074 after 24 hrs by microtitre broth dilution method; type: functional; settings: isolate CAN-ICU 63074, 24 h
[2] = tested on: Staphylococcus epidermidis; test: Antibacterial activity against methicillin-resistant Staphylococcus epidermidis isolate CAN-ICU 61589 after 24 hrs by microtitre broth dilution method; type: functional; settings: isolate CAN-ICU 61589, 24 h
[3] = tested on: Stenotrophomonas maltophilia; test: Antibacterial activity against Stenotrophomonas maltophilia isolate CAN-ICU 62584 after 24 hrs by microtitre broth dilution method; type: functional; settings: isolate CAN-ICU 62584, 24 h
[4] = Inhibition of circular DNA translation in Escherichia coli S30 extract after 60 mins by luciferase reporter gene assay
Outline: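 Translation was run in an E. coli S30 extract with a luciferase read-out. Luminescence is expressed as a percentage of the no-antibiotic control, taken as 100%.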

Escherichia coli [5] = test: Antibacterial activity against fluoroquinolone resistant Escherichia coli isolate 89439 harboring beta-lactamase CTX-M-15/OXA-1; type: functional
Escherichia coli [6] = test: Antibacterial activity against fluoroquinolone resistant Escherichia coli isolate 95882 harboring beta-lactamase KPC-3/TEM-1; type: functional
Pseudomonas aeruginosa [7] = test: Antibacterial activity against multidrug-resistant/tobramycin-susceptible Pseudomonas aeruginosa isolate 80621; type: functional
Enterococcus faecalis = test: Antibacterial activity against Enterococcus faecalis ATCC 29212 after 24 hrs by microtitre broth dilution method; type: functional; settings: ATCC 29212, 24 h
Pseudomonas aeruginosa [8] = test: Antibacterial activity against multidrug-resistant/tobramycin-susceptible Pseudomonas aeruginosa isolate 83182; type: functional
Klebsiella pneumoniae = test: Antibacterial activity against Klebsiella pneumoniae ATCC 13883 after 24 hrs by microtitre broth dilution method; type: functional; settings: ATCC 13883, 24 h
Pseudomonas aeruginosa [9] = test: Antimicrobial activity against Pseudomonas aeruginosa PAO1 assessed as cell membrane blebbing at 8 ug/ml after 3 to 4 hrs by uranyl acetate staining based transmission electron microscopy; type: functional
Outline: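 PAO1 in Mueller-Hinton broth was exposed to 8 µg/mL at 37 °C (3 h in the legend, 4 h in the text). Untreated cells were the reference. Morphology was imaged by transmission electron microscopy at 75 kV.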

Pseudomonas aeruginosa [10] = test: Antibacterial activity against gentamicin/tobramycin-resistant Pseudomonas aeruginosa isolate CANWARD-2011 96846 after 24 hrs by microtitre broth dilution method; type: functional; settings: isolate CANWARD-2011 96846, 24 h
Pseudomonas aeruginosa [11] = test: Antibacterial activity against multidrug/extremely drug-resistant Pseudomonas aeruginosa isolate PA260-97103 in presence of <= 4 ug/ml of moxifloxacin (reference value: 1 ug/ml); type: functional
Pseudomonas aeruginosa [12] = test: Antibacterial activity against multidrug/extremely drug-resistant Pseudomonas aeruginosa isolate PA262-101856 in presence of <= 4 ug/ml of ciprofloxacin (reference value: 4 ug/ml); type: functional
Pseudomonas aeruginosa [13] = test: Antibacterial activity against pandrug-resistant Pseudomonas aeruginosa isolate 101243 in presence of <= 4 ug/ml of ciprofloxacin (reference value: 8 ug/ml); type: functional
Escherichia coli [14] = test: Antibacterial activity against fluoroquinolone resistant Escherichia coli isolate N-10-1631 harboring beta-lactamase CTX-M-15/OXA-1; type: functional
Pseudomonas aeruginosa [15] = test: Antibacterial activity against gentamicin-resistant Pseudomonas aeruginosa isolate CAN-ICU 62308 after 24 hrs by microtitre broth dilution method; type: functional; settings: isolate CAN-ICU 62308, 24 h
Escherichia coli [16] = test: Antibacterial activity against fluoroquinolone resistant Escherichia coli isolate 98550 harboring beta-lactamase CTX-M-15/OXA-1; type: functional
Pseudomonas aeruginosa [17] = test: Antibacterial activity against multidrug/extremely drug-resistant/pandrug-resistant Pseudomonas aeruginosa isolate PA259-96918 in presence of <= 4 ug/ml of moxifloxacin (reference value: 2 ug/ml); type: functional
Escherichia coli [18] = test: Antibacterial activity against fluoroquinolone resistant Escherichia coli isolate 80960 harboring beta-lactamase CTX-M-15/TEM-1; type: functional
Pseudomonas aeruginosa [19] = test: Antibacterial activity against Pseudomonas aeruginosa PAO1 assessed as fractional inhibitory concentration index after 18 hrs in presence of trimethoprim by checkerboard method; type: functional
Outline: (§1)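 Checkerboard combinations of the hybrid with each partner antibiotic were tested against P. aeruginosa PAO1. Interaction is expressed as the fractional inhibitory concentration (FIC) index: ≤0.5 means synergy, 1–2 no interaction, ≥4 antagonism.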

Pseudomonas aeruginosa [20] = test: Potentiation of ciprofloxacin induced antibacterial activity against pandrug-resistant Pseudomonas aeruginosa isolate 101243 assessed as ciprofloxacin MIC at <= […] ug/ml (reference value: 2 ug/ml); type: functional
Acinetobacter baumannii = test: Antibacterial activity against fluoroquinolone resistant Acinetobacter baumannii isolate ABO28; type: functional
Pseudomonas aeruginosa [21] = test: Antibacterial activity against extremely drug-resistant Pseudomonas aeruginosa isolate 104354 infected in Galleria mellonella assessed as larvae survival at 75 mg/kg administered as single dose measured after 96 hrs; type: functional; settings: isolate 104354, 96 h
Outline: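 Galleria mellonella larvae were infected with 10^6 CFU of XDR P. aeruginosa #104354, resistant to all antipseudomonal classes except colistin. A single injected drug dose was given 2 h post-infection: 50 mg/kg with survival read at 24 h, or 75 mg/kg with survival read at 96 h. Controls were infected untreated larvae and PBS-injected larvae. Two independent experiments of 15 larvae each (n = 30).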

Pseudomonas aeruginosa [22] = test: Potentiation of moxifloxacin induced antibacterial activity against pandrug-resistant Pseudomonas aeruginosa isolate 101243 assessed as moxifloxacin MIC at <= […] ug/ml (reference value: 8 ug/ml); type: functional
Pseudomonas aeruginosa [23] = test: Potentiation of ciprofloxacin induced antibacterial activity against pandrug-resistant Pseudomonas aeruginosa isolate 91433 assessed as ciprofloxacin MIC at <= […] ug/ml (reference value: 4 to 8 ug/ml); type: functional
Pseudomonas aeruginosa [24] = test: Antibacterial activity against pandrug-resistant Pseudomonas aeruginosa isolate 91433 in presence of <= 4 ug/ml of ciprofloxacin (reference value: 8 ug/ml); type: functional
Pseudomonas aeruginosa [25] = test: Antibacterial activity against pandrug-resistant Pseudomonas aeruginosa isolate 91433; type: functional
Escherichia coli [26] = test: Antibacterial activity against Escherichia coli ATCC 25922 after 24 hrs by microtitre broth dilution method; type: functional; settings: ATCC 25922, 24 h
Pseudomonas aeruginosa [27] = test: Antibacterial activity against Pseudomonas aeruginosa PAO1 assessed as fractional inhibitory concentration index after 18 hrs in presence of rifampicin by checkerboard method; type: functional; outline: as §1
Pseudomonas aeruginosa [28] = test: Antimicrobial activity against Pseudomonas aeruginosa PAO750; type: functional
Outline: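 MICs were measured in PAO1 and in PAO750. PAO750 is a PAO1 derivative lacking the MexAB-OprM, MexCD-OprJ, MexEF-OprN, MexJK and MexXY efflux pumps and the outer membrane protein OpmH.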

Pseudomonas aeruginosa [29] = test: Antibacterial activity against multidrug/extremely drug-resistant Pseudomonas aeruginosa isolate PA264-104354 in presence of <= 4 ug/ml of moxifloxacin (reference value: 4 ug/ml); type: functional
[30] = Cytotoxicity against human JIMT1 cells assessed as reduction in cell viability after 48 hrs by MTS assay; type: toxicity, cell-based, JIMT-1
Staphylococcus aureus = test: Antibacterial activity against methicillin-resistant Staphylococcus aureus ATCC 33592 after 24 hrs by microtitre broth dilution method; type: functional; settings: ATCC 33592, 24 h
Escherichia coli [31] = test: Antibacterial activity against fluoroquinolone resistant Escherichia coli isolate 85332 harboring beta-lactamase CTX-M-14/TEM-1; type: functional

**Q.** What does the source list for `COc1c(N2C[C@@H]3CCCN(CCCCCCCCCCCCO[C@@H]4[C@@H](O[C@H]5O[C@H](CO)[C@@H](O)[C@H](N)[C@H]5O)[C@H](N)C[C@H](N)[C@H]4O[C@H]4O[C@H](CN)[C@@H](O)C[C@H]4N)[C@@H]3C2)c(F)cc2c(=O)c(C(=O)O)cn(C3CC3)c12.Cl.Cl.Cl.Cl.Cl`?
**A.** MIC (Escherichia coli [1]): 4 µg/mL; MIC [2]: 16 µg/mL; MIC [3]: 32 µg/mL; IC50 [4]: 4.7 µM; MIC (Escherichia coli [5]): ≥ 64 µg/mL; MIC (Escherichia coli [6]): ≥ 64 µg/mL; MIC (Pseudomonas aeruginosa [7]): 8 µg/mL; MIC (Enterococcus faecalis): 4 µg/mL; MIC (Pseudomonas aeruginosa [8]): 8 µg/mL; MIC (Klebsiella pneumoniae): 1 µg/mL; Activity (Pseudomonas aeruginosa [9]): Active; MIC (Pseudomonas aeruginosa [10]): 4 µg/mL; MIC (Pseudomonas aeruginosa [11]): 0.25 µg/mL; MIC (Pseudomonas aeruginosa [12]): < 0.5 µg/mL; MIC (Pseudomonas aeruginosa [13]): < 1 µg/mL; MIC (Escherichia coli [14]): ≥ 64 µg/mL; MIC (Pseudomonas aeruginosa [15]): 8 µg/mL; MIC (Escherichia coli [16]): ≥ 64 µg/mL; MIC (Pseudomonas aeruginosa [17]): < 1 µg/mL; MIC (Escherichia coli [18]): ≥ 64 µg/mL; fractional inhibitory concentration index (FICI) (Pseudomonas aeruginosa [19]): 0.25; MIC (Pseudomonas aeruginosa [20]): 0.06 µg/mL; MIC (Acinetobacter baumannii): 8 to 64 µg/mL; survival at 75 mg/kg (Pseudomonas aeruginosa [21]): 20%; MIC (Pseudomonas aeruginosa [22]): 0.06 µg/mL; MIC (Pseudomonas aeruginosa [23]): 0.25 µg/mL; MIC (Pseudomonas aeruginosa [24]): < 1 µg/mL; MIC (Pseudomonas aeruginosa [25]): 8 µg/mL; MIC (Escherichia coli [26]): 0.5 µg/mL; fractional inhibitory concentration index (FICI) (Pseudomonas aeruginosa [27]): 0.15; MIC (Pseudomonas aeruginosa [28]): 0.5 µg/mL; MIC (Pseudomonas aeruginosa [29]): < 1 µg/mL; CC50 at 48 h [30]: > 30 µM; MIC (Staphylococcus aureus): 1 µg/mL; MIC (Escherichia coli [31]): ≥ 64 µg/mL
